ChEMBL document CHEMBL2157918, “Design and synthesis of 1H-1,2,3-triazoles derived from econazole as antitubercular agents” (Bioorg Med Chem Lett, 2012)
In brackets after ≈: the same amount, converted by molar mass.

Key:
[1] = tested on: Mycobacterium tuberculosis; test: Antitubercular activity against Mycobacterium tuberculosis H37Rv expressing GFP after 7 days by reporter gene assay; type: functional; conditions: 168 h
Method in brief: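 Compound dissolved in DMSO, two-fold dilutions in 7H9 broth; Mtb H37Rv-GFP grown in Middlebrook 7H9, inoculum 2 × 10⁵ CFU/mL, exposed 7 days. Fluorescence read; MIC = lowest concentration inhibiting fluorescence by 90% versus bacteria-only wells.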

Vero = test: Cytotoxicity against african green monkey Vero cells after 3 days by MTT assay; type: cell-based; conditions: Chlorocebus sabaeus, 72 h
Method in brief: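 Early-log-phase Vero cell suspension was exposed to serially diluted compounds (initially in DMSO) in RPMI 1640 for 3 days and read by MTT assay. Effect was normalized to DMSO-only wells and IC50 was calculated.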

Candida albicans = test: Antifungal activity against Candida albicans ATCC 90027 after 48 hrs by broth microdilution method; type: functional; conditions: ATCC 90027, 48 h
Method in brief: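 Broth microdilution with two-fold compound dilutions in tryptic soy broth. C. albicans grown in the same medium was exposed for 48 h. Growth was visualized with Alamar Blue. MIC was taken as the lowest concentration that inhibited the Alamar Blue color change.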

[2] = tested on: Mycobacterium tuberculosis; test: Ratio of econazole MIC90 to compound MIC90 for Mycobacterium tuberculosis H37Rv; type: functional
[3] = Selectivity index, ratio of IC50 for african green monkey Vero cells to MIC90 for Mycobacterium tuberculosis H37Rv; type: functional
Method in brief: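 Vero cells in early log phase, in RPMI 1640, exposed to serial compound dilutions for 3 days; viability by MTT assay; effect normalized to DMSO-only wells, IC50 by curve fitting. SI = Vero IC50 over Mtb H37Rv-GFP MIC (90% fluorescence inhibition, 7-day 7H9 exposure, 2 × 10⁵ CFU/mL inoculum).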

SMILES	MIC90 [1]	IC50 (Vero)	MIC (Candida albicans)	Ratio [2]	Selectivity Index [3]
OCc1cn(CC(OCc2ccc(Cl)cc2)c2ccc(Cl)cc2Cl)nn1 (stereo not given)	> 256 µg/mL	19.8 µg/mL (≈ 48 µM)	> 256 µg/mL	–	–
Clc1ccc(COC(Cn2cc(C3CCCCC3)nn2)c2ccc(Cl)cc2Cl)cc1 (stereo not given)	> 256 µg/mL	> 12.5 µg/mL	> 256 µg/mL	–	–
CC(C)(C)c1cn(CC(OCc2ccc(Cl)cc2)c2ccc(Cl)cc2Cl)nn1 (stereo not given)	> 256 µg/mL	> 25 µg/mL	> 256 µg/mL	–	–
Nc1cccc(-c2cn(CC(OCc3ccc(Cl)cc3)c3ccc(Cl)cc3Cl)nn2)c1 (stereo not given)	> 256 µg/mL	> 50 µg/mL	> 256 µg/mL	–	–
Nc1ccc(-c2cn(CC(OCc3ccc(Cl)cc3)c3ccc(Cl)cc3Cl)nn2)cc1 (stereo not given)	256 µg/mL (≈ 540 µM)	> 50 µg/mL	> 256 µg/mL	–	–
Clc1ccc(COC(Cn2cc(-c3ccccn3)nn2)c2ccc(Cl)cc2Cl)cc1 (stereo not given)	256 µg/mL (≈ 557 µM)	> 50 µg/mL	> 256 µg/mL	–	–
OC(Cn1ccnn1)c1ccc(Cl)cc1Cl (stereo not given)	256 µg/mL (≈ 992 µM)	> 200 µg/mL	> 256 µg/mL	–	–
OC(Cn1nnc2ccccc21)c1ccc(Cl)cc1Cl (stereo not given)	> 256 µg/mL	> 100 µg/mL	> 256 µg/mL	–	–
Clc1ccc(COC(Cn2ccnn2)c2ccc(Cl)cc2Cl)cc1 (stereo not given)	64 µg/mL (≈ 167 µM)	> 12.5 µg/mL	> 256 µg/mL	–	–
Clc1ccc(COC(Cn2nnc3ccccc32)c2ccc(Cl)cc2Cl)cc1 (stereo not given)	128 µg/mL (≈ 296 µM)	> 12.5 µg/mL	> 256 µg/mL	–	–
CCCCc1cn(CC(O)c2ccc(Cl)cc2Cl)nn1 (stereo not given)	8 µg/mL (≈ 25.5 µM)	23.3 µg/mL (≈ 74.1 µM)	> 256 µg/mL	2	1
OCCc1cn(CC(O)c2ccc(Cl)cc2Cl)nn1 (stereo not given)	256 µg/mL (≈ 847 µM)	274 µg/mL (≈ 907 µM)	> 256 µg/mL	–	–
OCc1cn(CC(O)c2ccc(Cl)cc2Cl)nn1 (stereo not given)	> 256 µg/mL	> 100 µg/mL	–	–	–
OC(Cn1cc(C2CCCCC2)nn1)c1ccc(Cl)cc1Cl (stereo not given)	16 µg/mL (≈ 47 µM)	31.9 µg/mL (≈ 93.9 µM)	> 256 µg/mL	–	1
CC(C)(C)c1cn(CC(O)c2ccc(Cl)cc2Cl)nn1 (stereo not given)	32 µg/mL (≈ 102 µM)	33.9 µg/mL (≈ 108 µM)	256 µg/mL (≈ 815 µM)	–	–
Nc1cccc(-c2cn(CC(O)c3ccc(Cl)cc3Cl)nn2)c1 (stereo not given)	32 µg/mL (≈ 91.6 µM)	26.8 µg/mL (≈ 76.7 µM)	> 256 µg/mL	–	–
Nc1ccc(-c2cn(CC(O)c3ccc(Cl)cc3Cl)nn2)cc1 (stereo not given)	32 µg/mL (≈ 91.6 µM)	33.9 µg/mL (≈ 97.2 µM)	> 256 µg/mL	–	–
OC(Cn1cc(-c2ccccn2)nn1)c1ccc(Cl)cc1Cl (stereo not given)	32 µg/mL (≈ 95.5 µM)	–	–	–	–
CCCCc1cn(CC(OCc2ccc(Cl)cc2)c2ccc(Cl)cc2Cl)nn1 (stereo not given)	128 µg/mL (≈ 292 µM)	10.6 µg/mL (≈ 24.2 µM)	> 256 µg/mL	–	–
CCCCc1cn(CC(OCc2ccc(OC(F)(F)F)cc2)c2ccc(Cl)cc2Cl)nn1 (stereo not given)	> 256 µg/mL	63.4 µg/mL (≈ 130 µM)	> 256 µg/mL	–	–
CCCCc1cn(CC(OCc2ccc(F)cc2F)c2ccc(Cl)cc2Cl)nn1 (stereo not given)	> 256 µg/mL	21 µg/mL (≈ 47.7 µM)	> 256 µg/mL	–	–
OCCc1cn(CC(OCc2ccc(Cl)cc2)c2ccc(Cl)cc2Cl)nn1 (stereo not given)	> 256 µg/mL	24.3 µg/mL (≈ 57 µM)	> 256 µg/mL	–	–
OCCc1cn(CC(OCc2ccc(OC(F)(F)F)cc2)c2ccc(Cl)cc2Cl)nn1 (stereo not given)	> 64 µg/mL	–	> 64 µg/mL	–	–
OCCc1cn(CC(OCc2ccc(F)cc2F)c2ccc(Cl)cc2Cl)nn1 (stereo not given)	128 µg/mL (≈ 299 µM)	33.7 µg/mL (≈ 78.6 µM)	> 256 µg/mL	–	–
Clc1ccc(COC(Cn2ccnc2)c2ccc(Cl)cc2Cl)cc1 (stereo not given) [ECONAZOLE]	16 µg/mL (≈ 41.9 µM)	–	16 µg/mL (≈ 41.9 µM)	–	1
CO[C@H]1/C=C/O[C@@]2(C)Oc3c(C)c(O)c4c(O)c(c(/C=N/N5CCN(C)CC5)c(O)c4c3C2=O)NC(=O)/C(C)=C\C=C\[C@H](C)[C@H](O)[C@@H](C)[C@@H](O)[C@@H](C)[C@H](OC(C)=O)[C@@H]1C [RIFAMPIN]	0.0625 µg/mL (≈ 0.0759 µM)	–	–	–	–
